Measured values reported in ChEMBL document CHEMBL1681770, “CD22-antagonists with nanomolar potency: the synergistic effect of hydrophobic groups at C-2 and C-9 of sialic acid scaffold” (Bioorg Med Chem, 2011).

Legend:
B-cell receptor CD22 [1] = molecular target: T1, B-cell receptor CD22 (Mus musculus, UniProt P35329); assay: Antagonist activity at mouse CD22 after 1 hr by competitive ELISA; type: functional
T1 sequence (P35329 whole entry): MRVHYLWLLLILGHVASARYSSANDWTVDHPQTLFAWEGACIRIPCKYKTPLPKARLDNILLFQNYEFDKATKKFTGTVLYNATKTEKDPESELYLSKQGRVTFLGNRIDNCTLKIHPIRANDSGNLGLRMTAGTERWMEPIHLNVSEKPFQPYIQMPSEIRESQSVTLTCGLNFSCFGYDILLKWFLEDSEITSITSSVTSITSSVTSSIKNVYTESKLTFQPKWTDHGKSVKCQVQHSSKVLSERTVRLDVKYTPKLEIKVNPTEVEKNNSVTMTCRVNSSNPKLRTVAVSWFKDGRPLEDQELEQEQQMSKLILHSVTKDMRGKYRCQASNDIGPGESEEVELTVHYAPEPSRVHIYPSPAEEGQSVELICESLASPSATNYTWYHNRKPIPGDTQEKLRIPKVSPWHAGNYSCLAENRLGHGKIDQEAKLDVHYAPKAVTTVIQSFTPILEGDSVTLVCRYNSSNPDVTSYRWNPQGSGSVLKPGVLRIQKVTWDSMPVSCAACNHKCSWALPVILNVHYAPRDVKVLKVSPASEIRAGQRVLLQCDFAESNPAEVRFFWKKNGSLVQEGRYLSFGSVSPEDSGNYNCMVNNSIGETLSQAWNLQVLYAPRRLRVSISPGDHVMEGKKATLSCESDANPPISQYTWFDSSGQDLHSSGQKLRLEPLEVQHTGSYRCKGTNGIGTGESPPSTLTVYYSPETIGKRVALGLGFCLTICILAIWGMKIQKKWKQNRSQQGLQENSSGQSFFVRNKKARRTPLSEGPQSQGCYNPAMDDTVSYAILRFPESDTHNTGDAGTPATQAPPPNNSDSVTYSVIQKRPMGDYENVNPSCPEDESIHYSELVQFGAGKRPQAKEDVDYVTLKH
How it was run: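 Competition ELISA. Wells coated overnight with streptavidin (40 μg/mL in 50 mM NaHCO3, pH 8.5), then loaded 1 h with biotinylated sialoside probe (4 μg/mL in PBS) and blocked 3 h with 0.5% BSA/PBS. Graded inhibitor concentrations were incubated 1 h with 0.5 μg CD22Fc. After PBS/0.05% Tween 20 washes, bound Fc was detected with alkaline phosphatase anti-human IgG Fc. Triplicates, mean ± SD.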

Homo sapiens = organism: Homo sapiens; assay: Selectivity ratio of IC50 for human MAG to IC50 for human CD22
[2] = molecular target: T2, Myelin-associated glycoprotein (Homo sapiens, UniProt P20916); assay: Inhibition of human MAG after 30 min by competitive ELISA
T2 sequence (P20916 whole entry): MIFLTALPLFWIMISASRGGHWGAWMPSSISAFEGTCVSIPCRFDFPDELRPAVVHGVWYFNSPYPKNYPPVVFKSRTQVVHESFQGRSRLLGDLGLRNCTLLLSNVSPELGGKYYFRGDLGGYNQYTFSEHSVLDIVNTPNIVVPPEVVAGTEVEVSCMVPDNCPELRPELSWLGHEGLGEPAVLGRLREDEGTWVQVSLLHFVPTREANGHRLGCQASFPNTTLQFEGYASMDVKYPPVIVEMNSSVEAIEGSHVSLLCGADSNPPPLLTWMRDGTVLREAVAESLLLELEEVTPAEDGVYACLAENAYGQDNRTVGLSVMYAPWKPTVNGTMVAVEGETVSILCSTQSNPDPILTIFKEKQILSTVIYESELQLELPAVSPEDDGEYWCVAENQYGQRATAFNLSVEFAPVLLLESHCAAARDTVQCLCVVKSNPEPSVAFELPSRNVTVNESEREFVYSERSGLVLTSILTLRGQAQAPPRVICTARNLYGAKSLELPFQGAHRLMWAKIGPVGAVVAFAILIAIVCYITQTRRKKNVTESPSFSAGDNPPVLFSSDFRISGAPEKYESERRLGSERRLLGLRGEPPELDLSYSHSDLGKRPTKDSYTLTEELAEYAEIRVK

B-cell receptor CD22 [3] = molecular target: T3, B-cell receptor CD22 (Homo sapiens, UniProt P20273); assay: Antagonist activity at human CD22 after 1 hr by competitive ELISA; type: functional
T3 sequence (P20273 whole entry): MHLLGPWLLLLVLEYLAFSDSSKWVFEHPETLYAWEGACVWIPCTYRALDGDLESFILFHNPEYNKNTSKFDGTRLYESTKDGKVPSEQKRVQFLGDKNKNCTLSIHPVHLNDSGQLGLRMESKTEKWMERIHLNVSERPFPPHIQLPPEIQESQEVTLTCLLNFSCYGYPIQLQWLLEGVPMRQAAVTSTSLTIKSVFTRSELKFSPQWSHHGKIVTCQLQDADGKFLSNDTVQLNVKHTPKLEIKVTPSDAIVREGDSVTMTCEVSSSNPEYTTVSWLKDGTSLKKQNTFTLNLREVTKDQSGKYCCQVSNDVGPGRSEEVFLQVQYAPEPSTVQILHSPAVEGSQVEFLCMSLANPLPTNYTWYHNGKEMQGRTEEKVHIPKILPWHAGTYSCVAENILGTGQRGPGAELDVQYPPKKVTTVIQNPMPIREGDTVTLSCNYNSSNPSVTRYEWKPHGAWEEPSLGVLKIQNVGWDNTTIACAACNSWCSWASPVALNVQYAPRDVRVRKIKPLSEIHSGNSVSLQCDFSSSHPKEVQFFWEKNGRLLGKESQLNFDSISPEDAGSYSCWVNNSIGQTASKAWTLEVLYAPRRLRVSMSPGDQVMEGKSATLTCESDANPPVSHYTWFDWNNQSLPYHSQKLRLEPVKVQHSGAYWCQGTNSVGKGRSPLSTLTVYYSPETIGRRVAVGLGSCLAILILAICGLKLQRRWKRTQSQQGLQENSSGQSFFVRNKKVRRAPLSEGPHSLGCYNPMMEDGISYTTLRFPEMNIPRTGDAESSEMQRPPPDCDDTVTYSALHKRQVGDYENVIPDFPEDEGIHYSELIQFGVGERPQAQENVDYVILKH
How it was run: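 Neutravidin-precoated plates (1 μg/well, overnight, 4°C) were blocked with 0.5% BSA in HBSS for 30 min at 37°C. Biotinylated Siaα2-6LacNAc-PAA (0.625 μg/mL) was bound 1 h at RT. Inhibitor and precomplexed hCD22-Fc/goat anti-human IgG F(ab')2 were added and bound 30 min at 37°C. After HBSS washes: TMB, H2SO4 stop, OD450. Triplicates, mean ± SD.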

[4] = molecular target: T4, B-cell receptor CD22 (Mus musculus) (UniProt P35329); assay: Ratio of IC50 for 9-(4'-hydroxy-4-biphenyl)acetamido-9-deoxy-Neu5Gca2-6GalOMP to IC50 for compound at mouse CD22
T4 sequence (whole entry): T1 sequence (P35329 whole entry)
How it was run: (§1)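 Relative inhibitory potency (rIP) = IC50 of the 9-biphenylacetamido Neu5Gcα2-6GalOMP reference divided by IC50 of the test sialoside, each IC50 taken from the competition ELISA for the respective CD22 species. Values above 1.0 mean tighter binding than the reference.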

[5] = molecular target: B-cell receptor CD22 (Homo sapiens) (UniProt P20273); assay: Ratio of IC50 for 9-(4'-hydroxy-4-biphenyl)acetamido-9-deoxy-Neu5Gca2-6GalOMP to IC50 for compound at human CD22; how it was run: as §1
[6] = molecular target: T2, Myelin-associated glycoprotein; assay: Inhibition of human MAG after 1 hr by competitive ELISA; conditions: in the assay text read “after 30 min” for “after 1 hr”
How it was run: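 Neutravidin plates as for hCD22, with biotinylated Siaα2-3LacNAc-PAA (0.33 μM) bound 1 h at RT. MAG-Fc (~0.12 μg/ml) was pretreated with V. cholerae sialidase (0.4 mU/ml) 45 min, stopped with 1 mM EDTA, then complexed 45 min with goat anti-human IgG F(ab')2 (0.05 μg/mL) and HRP anti-goat F(ab')2 (0.0167 μg/mL). Complex was diluted 3:2, bound with inhibitor 30 min at 37°C, and read by TMB at OD450.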

SMILES	IC50 (B-cell receptor CD22 [1]) [µM]	Ratio IC50 (Homo sapiens)	IC50 [2] [µM]	IC50 (B-cell receptor CD22 [3]) [µM]	Ratio IC50 [4]	Ratio IC50 [5]	IC50 [6] [µM]
O=C(CO)N[C@H]1[C@H]([C@H](O)[C@H](O)CNCc2ccc(-c3ccc(O)cc3)cc2)O[C@@](OCc2ccc(-c3ccccc3)cc2)(C(=O)O)C[C@@H]1O	23.3	7.4	16.6	1.12	0.3	0.5	
O=C(Cc1ccc(-c2ccc(F)cc2)cc1)NC[C@@H](O)[C@@H](O)[C@@H]1O[C@@](OCc2ccccc2)(C(=O)O)C[C@H](O)[C@H]1NC(=O)CO	5				0.77		
COc1ccc(O[C@@H]2O[C@H](CO[C@]3(C(=O)O)C[C@H](O)[C@@H](NC(=O)CO)[C@H]([C@H](O)[C@H](O)CNCc4ccc(-c5ccc(O)cc5)cc4)O3)[C@H](O)[C@H](O)[C@H]2O)cc1	6.43	11.4		0.53	1	1	37.4
O=C(CO)N[C@H]1[C@H]([C@H](O)[C@H](O)CNCc2ccc(-c3ccc(O)cc3)cc2)O[C@@](OCc2ccccc2)(C(=O)O)C[C@@H]1O	5.03	3.4		0.82	1.2	0.6	9.27

Compounds with a lower IC50 (B-cell receptor CD22 [1]), results first:

IC50 (B-cell receptor CD22 [1]) [µM]	Ratio IC50 (Homo sapiens)	IC50 [2] [µM]	IC50 (B-cell receptor CD22 [3]) [µM]	Ratio IC50 [4]	Ratio IC50 [5]	IC50 [6] [µM]	SMILES
3.84	41.5	136					COc1ccc(O[C@@H]2O[C@H](CO[C@]3(C(=O)O)C[C@H](O)[C@@H](NC(=O)CO)[C@H]([C@H](O)[C@H](O)CNC(=O)Cc4ccc(-c5ccc(O)cc5)cc4)O3)[C@H](O)[C@H](O)[C@H]2O)cc1
0.19	432	164	0.07	20.2	12		O=C(Cc1ccc(-c2ccc(O)cc2)cc1)NC[C@@H](O)[C@@H](O)[C@@H]1O[C@@](OCc2ccc(-c3ccccc3)cc2)(C(=O)O)C[C@H](O)[C@H]1NC(=O)CO
0.1	712	171	0.13	38.4	7		O=C(Cc1ccc(-c2ccc(O)cc2)cc1)NC[C@@H](O)[C@@H](O)[C@@H]1O[C@@](OCc2ccccc2)(C(=O)O)C[C@H](O)[C@H]1NC(=O)CO
